Legend:
CaMKIIδ [1] = target: T1, CaMKIIδ (Homo sapiens, UniProt Q13557); experiment: Radiometric kinase assay; assay type: biochemical
Procedure, shortened: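 Outsourced radiometric assay using conventional filter-binding, which directly measures kinase catalytic activity toward a specific substrate. Run as a concentration-dependent study.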

CaMKIIδ [2] = target: T1, CaMKIIδ; assay type: biochemical; details: read-out: inhibition of CaMKIIδ enzyme activity
CaMKII = details: cited from earlier work
δ subtype of CaMKII [3] = details: cited from earlier work; for activity against δ subtype of CaMKII: at 1 μM; for inhibition of δ subtype of CaMKII: at 10 μM
γ subtype of CaMKII = details: cited from earlier work; for activity against γ subtype of CaMKII: at 1 μM; for inhibition of γ subtype of CaMKII: at 10 μM
β subtype of CaMKII [4] = details: cited from earlier work; for activity against β subtype of CaMKII: at 1 μM; for inhibition of β subtype of CaMKII: at 10 μM
β subtype of CaMKII [5] = details: cited from earlier work; for kinase activity, β subtype of CaMKII: at 0.5 μM
CaMKIIγ = details: at 0.5 μM; cited from earlier work
α subtype of CaMKII = details: cited from earlier work; for kinase activity, α subtype of CaMKII: at 0.5 μM
δ subtype of CaMKII [6] = details: cited from earlier work; for kinase activity, δ subtype of CaMKII: at 0.5 μM
300 kinases = details: at 0.5 μM; cited from earlier work

IC50 (CaMKIIδ [1]) [µM] | IC50 for inhibition of CaMKIIδ enzyme activity (CaMKIIδ [1]; concentration-dependent study, radiometric assay) | inhibition at 50 µM (CaMKIIδ [2]) [%] | Compound | Ki (CaMKII) [nM] | activity against δ subtype of CaMKII (δ subtype of CaMKII [3]) | inhibition of δ subtype of CaMKII (δ subtype of CaMKII [3]) [%] | activity against γ subtype of CaMKII (γ subtype of CaMKII) | inhibition of γ subtype of CaMKII (γ subtype of CaMKII) [%] | activity against β subtype of CaMKII (β subtype of CaMKII [4]) | inhibition of β subtype of CaMKII (β subtype of CaMKII [4]) [%] | kinase activity, β subtype of CaMKII (β subtype of CaMKII [5]) [%] | kinase activity, γ subtype of CaMKII (CaMKIIγ) [%] | kinase activity, α subtype of CaMKII (α subtype of CaMKII) [%] | kinase activity, δ subtype of CaMKII (δ subtype of CaMKII [6]) [%] | IC50 (CaMKII) [nM] | number of different kinases with more than 60 percent inhibition (300 kinases) [kinases] | number of different kinases with more than 80 percent inhibition (300 kinases) [kinases] | inhibition of kinase activity, β subtype of CaMKII (β subtype of CaMKII [5]; at 0.5 μM in the RBC study) | inhibition of kinase activity, α subtype of CaMKII (α subtype of CaMKII; at 0.5 μM in the RBC study) | inhibition of kinase activity, δ subtype of CaMKII (δ subtype of CaMKII [6]; at 0.5 μM in the RBC study)
~5 | single-digit micromolar | ≥ 50 | CCN(CC)CCCC(C)Nc1nc(/C=C/c2ccccc2)nc2cc(Cl)ccc12 (stereo not shown) [Compound 1, (E)-N4-(7-chloro-2-styrylquinazolin-4-yl)-N1,N1-diethylpentane-1,4-diamine] | – | – | – | – | – | – | – | – | – | – | – | – | – | – | – | – | –
– | – | – | CN([C@@H](Cc1ccc(OS(=O)(=O)c2cccc3cnccc23)cc1)C(=O)N1CCN(c2ccccc2)CC1)S(=O)(=O)c1cccc2cnccc12 [KN-62] | 900 | Neither compound showed activity | 9 | Neither compound showed activity | 13 | Neither compound showed activity | 22 | 90 | 90 | 90 | 90 | – | – | – | – | – | –
– | – | – | COc1ccc(S(=O)(=O)N(CCO)c2ccccc2CN(C)CC=Cc2ccc(Cl)cc2)cc1 [KN-93] | 370 | Neither compound showed activity | 53 | Neither compound showed activity | 33 | Neither compound showed activity | 80 | 90 | 90 | 90 | 90 | 1000 to 4000 | – | – | – | – | –
– | – | – | CN(C)S(=O)(=O)c1ccc2c(c1)/C(=C/c1cc3c([nH]1)CCCC3)C(=O)N2 [SU6656] | – | – | – | – | – | – | – | – | – | – | – | – | 38 | 19 | ~ 30% | ~ 30% | ~ 30%
